Measurements reported in ChEMBL document CHEMBL3351487, “Synthesis, molecular docking and anti-mycobacterial evaluation of new imidazo[1,2-a]pyridine-2-carboxamide derivatives” (Eur J Med Chem, 2015).
In brackets after ≈: the same amount, converted by molar mass.

How the values were obtained:
[1] = Cytotoxicity against HEK293T cells assessed as inhibition of cell growth at 50 ug/mL after 72 hrs by MTT assay; assay type: cell-based, HEK-293T; settings: human, read-out: GI
In short: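 HEK-293T cells exposed to each compound at one concentration (50) for 72 h. Viability was read from cellular conversion of MTT to formazan using a non-radioactive cell proliferation kit, and the result is given as percentage inhibition of cells.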

[2] = tested on: Mycobacterium tuberculosis; experiment: Antimycobacterial activity against Mycobacterium tuberculosis H37Rv ATCC 27294 after 7 days by MABA method; assay type: functional; settings: H37Rv ATCC 27294, 168 h
In short: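 Inoculum from fresh LJ culture resuspended in 7H9-S (7H9 broth, 0.1% casitone, 0.5% glycerol, OADC), adjusted to McFarland No. 1 and diluted 1:20. Drug stocks diluted in 7H9-S to four-fold the highest final concentration. Plates sealed and incubated at 37 °C in normal atmosphere for 7 days, then alamar blue added.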

Work on `Cn1cc(-c2ccc3nc(C(=O)NCc4ccc(F)cc4)cn3c2)cn1` yielded an inhibition at 72 h, 50 ug/mL [1] of 36.1% and an MIC [2] of 25 µg/mL (≈ 71.6 µM).
`Nc1ncccc1-c1ccc2nc(C(=O)NCc3ccc(F)cc3)cn2c1` showed an inhibition at 72 h, 50 ug/mL [1] of 40.8% and an MIC [2] of 25 µg/mL (≈ 69.2 µM).
In the case of `O=C(NCc1ccc(F)cc1)c1cn2cc(-c3cccc4ncccc34)ccc2n1`, the inhibition at 72 h, 50 ug/mL [1] is reported as 28.1% and the MIC [2] is reported as 25 µg/mL (≈ 63.1 µM).
With `O=C(O)CCc1ccc(-c2ccc3nc(C(=O)NCc4ccc(F)cc4)cn3c2)cc1` the MIC [2] was > 50 µg/mL.
In the case of `Cn1cc(-c2ccc3nc(C(=O)NCc4ccco4)cn3c2)cn1`, the MIC [2] is reported as > 50 µg/mL.
Work on `Nc1ncccc1-c1ccc2nc(C(=O)NCc3ccco3)cn2c1` yielded an inhibition at 72 h, 50 ug/mL [1] of 26.1% and an MIC [2] of 25 µg/mL (≈ 75 µM).
With `O=C(NCc1ccco1)c1cn2cc(-c3cccc4ncccc34)ccc2n1` the inhibition at 72 h, 50 ug/mL [1] was 24.8% and the MIC [2] was 25 µg/mL (≈ 67.9 µM).
In the case of `O=C(NCc1ccco1)c1cn2cc(-c3cnn(CCN4CCOCC4)c3)ccc2n1`, the inhibition at 72 h, 50 ug/mL [1] is reported as 34.1% and the MIC [2] is reported as 12.5 µg/mL (≈ 29.7 µM).
For `CN1CCN(C(=O)c2ccc(-c3ccc4nc(C(=O)NCc5ccco5)cn4c3)cc2)CC1`, the inhibition at 72 h, 50 ug/mL [1] was 30.1% and the MIC [2] was 25 µg/mL (≈ 56.4 µM).
With `O=C(NCc1ccncc1)c1cn2cc(-c3ccc(Cl)cc3)ccc2n1` the inhibition at 72 h, 50 ug/mL [1] was 26.1% and the MIC [2] was 6.25 µg/mL (≈ 17.2 µM).
`COc1ccccc1-c1ccc2nc(C(=O)NCc3ccncc3)cn2c1` gave an inhibition at 72 h, 50 ug/mL [1] of 31.6% and an MIC [2] of 12.5 µg/mL (≈ 34.9 µM).
Compound `Cn1cc(-c2ccc3nc(C(=O)NCc4ccc5c(c4)OCO5)cn3c2)cn1` has an inhibition at 72 h, 50 ug/mL [1] of 25.6% and an MIC [2] of 6.25 µg/mL (≈ 16.6 µM).
For `O=C(NC1CC1)c1cn2cc(-c3cnn(CCN4CCOCC4)c3)ccc2n1`, the inhibition at 72 h, 50 ug/mL [1] was 29.1% and the MIC [2] was 25 µg/mL (≈ 65.7 µM).
In the case of `O=C(NCc1ccc(C(F)(F)F)cc1)c1cn2cc(-c3cccc4ncccc34)ccc2n1`, the inhibition at 72 h, 50 ug/mL [1] is reported as 37.8% and the MIC [2] is reported as 25 µg/mL (≈ 56 µM).
Work on `O=C(NCc1ccc(C(F)(F)F)cc1)c1cn2cc(-c3cnn(CCN4CCOCC4)c3)ccc2n1` yielded an inhibition at 72 h, 50 ug/mL [1] of 22.2% and an MIC [2] of 12.5 µg/mL (≈ 25.1 µM).
In the case of `O=C(NC1CCOCC1)c1cn2cc(-c3cnn(CCN4CCOCC4)c3)ccc2n1`, the inhibition at 72 h, 50 ug/mL [1] is reported as 30.1% and the MIC [2] is reported as 6.25 µg/mL (≈ 14.7 µM).
Compound `NNC(=O)c1ccncc1` [ISONIAZID] has an MIC [2] of 0.36 µg/mL (≈ 2.63 µM).
Compound `CO[C@H]1/C=C/O[C@@]2(C)Oc3c(C)c(O)c4c(O)c(c(/C=N/N5CCN(C)CC5)c(O)c4c3C2=O)NC(=O)/C(C)=C\C=C\[C@H](C)[C@H](O)[C@@H](C)[C@@H](O)[C@@H](C)[C@H](OC(C)=O)[C@@H]1C` [RIFAMPIN] has an MIC [2] of 0.02 µg/mL (≈ 0.0243 µM).
With `CCc1nc2ccc(Cl)cn2c1C(=O)NCc1ccc(N2CCC(c3ccc(OC(F)(F)F)cc3)CC2)cc1` [TELACEBEC] the MIC50 [2] was 2.7 nM (≈ 1.5 ng/mL).
